HDAC3 inh – human HDAC3 inhibition. O15379. AID 2718. inhibition, % at 8.3 µM. recombinant HDAC3, fluorogenic peptide/trypsin coupled, fluorescence. 0.15% of 320,000 active; in the data active = inhibition above about 26%, passing the limit was not always enough; inconclusive = no clear call, values can overlap the other calls
Target sequence (O15379 whole entry, looked up): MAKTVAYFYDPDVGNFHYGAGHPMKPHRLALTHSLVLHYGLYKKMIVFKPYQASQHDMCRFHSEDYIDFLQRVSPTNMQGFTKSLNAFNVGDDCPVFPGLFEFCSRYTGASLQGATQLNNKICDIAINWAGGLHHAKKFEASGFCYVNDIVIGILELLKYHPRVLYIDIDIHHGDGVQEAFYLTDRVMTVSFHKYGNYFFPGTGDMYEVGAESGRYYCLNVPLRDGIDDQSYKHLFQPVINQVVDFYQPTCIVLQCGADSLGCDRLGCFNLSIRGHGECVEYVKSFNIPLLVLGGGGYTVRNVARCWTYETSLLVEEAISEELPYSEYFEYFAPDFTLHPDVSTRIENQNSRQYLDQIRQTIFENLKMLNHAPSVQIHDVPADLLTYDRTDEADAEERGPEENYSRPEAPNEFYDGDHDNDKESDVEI
CR mimetic SO – caloric restriction mimetics inhibiting age-related superoxide in yeast | S. cerevisiae aged cells, superoxide DHE fluorescence; active compounds read low | superoxide response (% of plate mean), % at 10 µM | 0.18% of 330,000 active | AID 2690;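 active = superoxide response under a set limit, about three screen SD below normal, cut at about 65% in these data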;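 also: yeast aged for seven days with compound at 30 °C before DHE staining; 100% = average MFI of all compound-treated wells on the plate with controls excluded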
Tb MetRS inh – blocks T. brucei methionyl-tRNA synthetase activity. 0.4% of 360,000 active. purified T. brucei MetRS, ATP depletion, Kinase-Glo luminescence. inhibition, % at 11.9 µM;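 active = inhibition above a per-plate cutoff of the control wells' mean inhibition plus 3 SD, cut at about 5.5% in these data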;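 also: 0% = DMSO wells median and 100% = median of wells with control inhibitor compound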
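assay system = parasite MetRS enzyme | timing = 15 min preincubation, 2 h reaction, all 25 °C | evaluation = percent inhibition relative to median high and low control wells | medium = HEPES buffer containing pyrophosphatase, BSA, spermine, DTT | compound = single dose, 11.9 µM final nominal, 0.9% final DMSO | detection = Kinase-Glo luminescence, ATP depletion format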
IDE act – activators of human insulin-degrading enzyme in cells; activation, % at 5.96 µM; AID 493087; 0.073% of 340,000 active; HEK cells, FAbeta-B cleavage, fluorescence polarization; 0% vehicle, 100% cell-free pure enzyme wells;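 active = activation above the mean of all tested compounds plus 3 SD, set per screening campaign, cut at about 17% in these data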
Efflux pump mplx – blocks antifungal efflux pumps in multiplex yeast assay; inhibition, % at 10 µM; S. cerevisiae Candida pump triplex, Nile Red efflux; AID 485275; 0.44% of 330,000 active;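 active = plate passing quality check with inhibition over a set limit, or well fluorescence over plate mean plus 4 SD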;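 also: Nile Red retained in pooled yeast measured as flow cytometry median fluorescence; 0% = buffer negative control and 100% = Enniatin B positive control; higher means more Nile Red kept so more efflux inhibition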
IDE inh – inhibits human insulin-degrading enzyme in HEK cells; inhibition, % at 5.59 µM; FAbetaB cleavage, fluorescence polarization; 0.41% of 320,000 active; P14735;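 active = percent inhibition above the average of all tested compounds plus 3 SD, set per screening campaign, cut at about 16% in these data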;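 also: IDE supplied by intact live HEK cells; FP after avidin binding of uncleaved biotin substrate so inhibition keeps polarization high; 0% = DMSO wells and 100% = 60 µM reference IDE inhibitor Ii1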
Numbers without * were called inactive; ? = inconclusive; . = no result given. Only some compounds are listed: those with a hit (about 1.4% of all), similar ones and a draw of the others.

SMILES | HDAC3 inh | CR mimetic SO | Tb MetRS inh | IDE act | Efflux pump mplx | IDE inh
CCN(CC)c1ncnc2c1ncn2[C@H]1CN(Cc2cccnc2)C[C@@H](CO)O1 | . | . | 0 | . | . | .
Cc1[nH]c(=O)[nH]c1C(=O)CCCCC(=O)O | -20 | 92 | 0 | 39* | 0 | -17
Cc1ccc(S(=O)(=O)Nc2cc(S(=O)(=O)N3CCOCC3)ccc2NCC2CCCO2)cc1 (stereo unspecified) | -1 | 94 | 0 | 4 | 0 | 0
C=CCc1cccc(CNc2nc3ccccc3n2CC)c1O | 1 | 89 | 40* | 4 | 0 | 1
O=C(NCCN1CCC(n2c(=O)[nH]c3ccccc32)CC1)C(c1ccccc1)c1ccccc1 | . | . | -1 | . | . | .
CC(=O)N(Cc1ccccc1)c1nc(-c2ccccc2)cs1 | 4 | 87 | 0 | 6 | 0 | -5
COC(=O)C1=CN(c2ccccc2OC)C(N)=C(C#N)C1c1cccc([N+](=O)[O-])c1 (stereo unspecified) | . | . | -1 | . | . | .
COc1ccc(S(=O)(=O)n2nc(OC(=O)c3cccs3)cc2NC(=O)c2cccs2)cc1 | 46* | 94 | 0 | 0 | 0 | 4
COc1ccc(NC(=O)C/C(C)=N/NC(=O)c2ccco2)c([N+](=O)[O-])c1 | -3 | 98 | 0 | 4 | 0 | -2
O=C(CSc1nc2c(cnn2-c2cccc(Cl)c2)c(=O)[nH]1)NCCC1=CCCCC1 | 0 | 61* | 0 | 1 | 0 | -2
COc1cccc(C(C(=O)NCc2ccccc2)N2CCN(c3cccc(C)c3C)CC2)c1OC (stereo unspecified) | . | . | -1 | . | . | .
CC(C)(C)OC(=O)N1CCN(C(=O)c2[nH]cnc2C(=O)Nc2cccc(Cl)c2)CC1 | 3 | 96 | 0 | 1 | 0 | -2
CC1(Cc2ccc(Cl)cc2)C(=O)Nc2c(Cl)cccc21 (stereo unspecified) | . | . | 0 | . | . | .
Cc1cccc2cc(CN(Cc3cccs3)C(=S)NCC3CCCO3)c(=O)[nH]c12 (stereo unspecified) | -2 | 104 | -1 | 7 | 0 | 4
CC(=NCCc1c(C)[nH]c2ccc(OC(F)(F)F)cc12)C1=C(O)CC(c2ccccc2)CC1=O (stereo unspecified) | 9 | 65* | 0 | 7 | 0 | 9
O=C(NC1CCCc2ccccc21)c1ccc(S(=O)(=O)N2CCOCC2)cc1 (stereo unspecified) | -2 | 97 | 0 | 1 | 0 | -2
O=C(CCc1nc2ccccc2c(=O)[nH]1)Nc1ccc(N2CCCCC2)cc1 | -2 | 101 | 0 | -7 | 0 | 17*
O=C1c2ccccc2C(=O)N1CSc1nnc(Nc2ccccc2F)s1 | -2 | 61* | -1 | 6 | 0 | 0
O=c1oc(-c2ccco2)nc2c1cnn2-c1ccccc1 | 62* | 97 | -1 | 2 | 0 | 1
CCCNC(=O)C(Cc1ccccc1)NC(=O)c1ccc(C(F)(F)F)cc1 (stereo unspecified) | 0 | 111 | 0 | -6 | 0 | -3
CC(=O)c1c(COC(=O)c2ccc(Cl)cc2)nc2ccccc2[n+]1[O-] | 3 | 95 | -1 | 6 | 0 | -6
O=S(=O)(Nc1ccc(S(=O)(=O)Nc2nccs2)cc1)c1ccc(Br)cc1 | 43* | 92 | 0 | -2 | 0 | -8
O=C(Nc1ccc(Br)cc1)c1cccc(S(=O)(=O)Nc2cnc3ccccc3c2)c1 | 11 | 116 | 65* | 7 | 0 | 2
CC(C)(C)OC(=O)NCCCC[C@H](NC(=O)c1[nH]cnc1C(=O)Nc1ccccc1)C(=O)OC(C)(C)C | 37* | 83 | 0 | 7 | 0 | 0
O=C1c2ccccc2C(c2nnnn2-c2ccc3c(c2)OCCO3)N1Cc1ccc2c(c1)OCO2 (stereo unspecified) | . | . | -1 | . | . | .
SMILES | HDAC3 inh | CR mimetic SO | Tb MetRS inh | IDE act | Efflux pump mplx | IDE inh
O=C(O)c1ccc(-c2nn3c(=O)cc(N4CCNCC4)nc3s2)cc1 | . | . | -1 | . | . | .
COc1cccc(NC(=O)CSc2nnc(CN3CCOCC3)n2C)c1 | -3 | 84 | 0 | -15 | 0 | 12
OC(CNCCC1C=Nc2ccccc21)Cn1c2ccc(Cl)cc2c2cc(Cl)ccc21 (stereo unspecified) | 46* | 73 | 0 | 19* | 0 | -7
CCC(=O)N1CCC2(CC1)Oc1ccc(Cl)cc1C(=O)C21CC(c2cccnc2)=NO1 (stereo unspecified) | 0 | 105 | 0 | -3 | 0 | 4
O=C(COC(=O)c1ccc(O)cc1)c1ccc(S(=O)(=O)N2CCCCC2)cc1 | -7 | 90 | 0 | 2 | 0 | 1
O=C(O)c1cccc(CN2C(=O)c3ccccc3C2=O)c1 | 9 | 123 | -2 | 3 | 0 | -2
CC(C)C[C@H](NC(=O)c1nc[nH]c1C(=O)NCC(=O)OCc1ccccc1)C(=O)OCc1ccccc1 | 28* | 95 | 0 | 6 | 0 | -2
COc1cc(OC)cc(C(=O)NCC(=O)OCC(=O)NCc2ccco2)c1 | 33* | 102 | 0 | 5 | 0 | 0
COc1ccc(C(=O)n2nnc3ccccc32)cc1OC | 70* | 111 | 0 | 5 | 0 | 0
Cc1n[nH]c(=O)c2c(NC(=O)CSc3nn(-c4ccc(F)cc4)c(=S)s3)oc(C)c12 | 45* | 104 | 0 | 0 | 0 | 4
COc1cc(-c2nc(C)c(C(C)=O)n2O)ccc1OCC(=O)Nc1ccc(Cl)cc1 | 1 | 115 | 0 | -4 | 0 | 3
CCOC(=O)COn1c(=O)c(-c2ccc(F)cc2)[n+]([O-])c2ccccc21 | -2 | 101 | -1 | 4 | 0 | .
O=C(CSc1nc(=O)n(CCN2CCOCC2)c2c1CCCC2)Nc1cccc([N+](=O)[O-])c1 | -5 | 96 | 0 | -2 | 0 | 6
CC12CCC(=O)C=C1CCC1C2C(O)CC2(C)C1CCC2(O)C(=O)COC(=O)CCC1CCCC1 (stereo unspecified) | . | . | 0 | . | . | .
C/C(=C\c1ccccc1)C(=O)n1nnc2ccccc21 | 28* | 90 | -1 | 2 | 0 | 7
CCC(=O)n1nc(-c2cccnc2)nc1NCc1ccc(F)cc1 | 29* | 96 | 0 | 2 | 0 | 4
O=C(Nc1ccc(Cl)c(Cl)c1)Nc1ccon1 | -6 | 106 | 0 | -1 | 6.5* | -5
CC(C(=O)Nc1cccc([N+](=O)[O-])c1)[n+]1ccccc1 (stereo unspecified) | 0 | 111 | 1 | 3 | 0 | 6
COc1cc(/C=C2/SC(=Nc3ccc(O)cc3)NC2=O)cc(OC)c1O | -20 | 100 | -1 | -113 | 0 | 58*
Cc1ccc(NNC(=O)C(O)(c2cccc(C(F)(F)F)c2)c2cccc(C(F)(F)F)c2)cc1 | 41* | 110 | 0 | 8 | 0 | -6
Cc1cccc(C(=O)n2cnnc2N)c1 | 44* | 77 | -1 | -1 | 0 | 2
C[C@@H](NC(=O)c1nc[nH]c1C(=O)N[C@@H](CCCCNC(=O)OC(C)(C)C)C(=O)OC(C)(C)C)c1ccccc1 | 34* | 97 | 0 | 8 | 0 | 0
Cc1ccc(C(=O)NNC(=O)c2ccccc2)cc1S(=O)(=O)N1CCCCC1 | -2 | 78 | 0 | -2 | 0 | 0
COc1ccccc1NC(=O)CC(NC1CCCCC1)C(=O)O (stereo unspecified) | 4 | 103 | 1 | 4 | 0 | 3

Screens as filed in PubChem BioAssay.
